From ChEMBL document CHEMBL4831482 (Eur J Med Chem, 2021)
In brackets after ≈: the same amount, converted by molar mass. Activity calls are given as the source filed them. The rule behind the calls is not given here. Where a SMILES comes first, the peptide text is derived from it. The star is where a group is joined. Boc = CC(C)(C)OC(=O)*; NHBn = c1ccc(CN*)cc1

Assays:
Candida albicans = test: Antifungal activity against Candida albicans ATCC 10231 assessed as inhibition of fungal growth by CLSI method; format: functional, organism-based
Vero = test: Cytotoxicity against African green monkey Vero cells assessed as reduction in cell viability incubated for 48 hrs by Neutral red assay; format: cell-based; details: chlorocebus sabaeus
Method in brief: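 VERO monkey kidney cells seeded at 25,000 cells/well and incubated 24 h to confluency. Peptide added, then a further 48 h incubation. Viability read by neutral red uptake.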

Klebsiella pneumoniae = test: Antibacterial activity against Klebsiella pneumoniae ATCC BAA1705 assessed as inhibition of bacterial growth by CLSI method; format: functional, organism-based
Aspergillus fumigatus = test: Antifungal activity against Aspergillus fumigatus ATCC 1022 assessed as inhibition of fungal growth by CLSI method; format: functional, organism-based
Cryptococcus neoformans = test: Antifungal activity against Cryptococcus neoformans ATCC 90113 assessed as inhibition of fungal growth by CLSI method; format: functional, organism-based
Enterococcus = test: Antibacterial activity against vancomycin resistant Enterococcus ATCC MP-1 assessed as inhibition of bacterial growth by CLSI method; format: functional, organism-based
Pseudomonas aeruginosa = test: Antibacterial activity against Pseudomonas aeruginosa ATCC 27853 assessed as inhibition of bacterial growth by CLSI method; format: functional, organism-based
Staphylococcus aureus = test: Antibacterial activity against methicillin-resistant Staphylococcus aureus ATCC 33591 assessed as inhibition of bacterial growth by CLSI method; format: functional, organism-based
Escherichia coli = test: Antibacterial activity against Escherichia coli ATCC 35218 assessed as inhibition of bacterial growth by CLSI method; format: functional, organism-based

SMILES | Activity (Candida albicans) | Activity (Vero) | Activity (Klebsiella pneumoniae) | Activity (Aspergillus fumigatus) | IC50 (Cryptococcus neoformans) | MIC (Cryptococcus neoformans) | IC50 (Enterococcus) | MIC (Enterococcus) | IC50 (Pseudomonas aeruginosa) | IC50 (Staphylococcus aureus) | MIC (Staphylococcus aureus) | IC50 (Escherichia coli) | MIC (Pseudomonas aeruginosa) | MIC (Escherichia coli)
CC(C)(C)OC(=O)N[C@@H](Cc1c[nH]cn1)C(=O)N[C@@H](Cc1c[nH]c2ccccc12)C(=O)N[C@@H](CCCNC(=N)N)C(=O)NCc1ccccc1 (Boc-His-Trp-Arg-NHBn) | inactive | > 10 µg/mL | inactive | inactive | > 20 µg/mL |  |  |  |  |  |  |  |  | 
Cl.Cl.N=C(N)NCCC[C@H](NC(=O)[C@H](Cc1c[nH]c2ccccc12)NC(=O)[C@@H](N)Cc1c[nH]c(-c2ccccc2)n1)C(=O)NCc1ccccc1 | inactive | > 10 µg/mL | inactive | inactive | 5.31 µg/mL | 10 µg/mL |  |  |  |  |  |  |  | 
COC(=O)[C@H](CCCNC(=N)N)NC(=O)[C@H](Cc1c[nH]c2ccccc12)NC(=O)[C@@H](N)Cc1c[nH]c(-c2ccc(C)cc2)n1.Cl.Cl | inactive | > 10 µg/mL | inactive | inactive | 8.98 µg/mL | > 20 µg/mL |  |  |  |  |  |  |  | 
CC(C)(C)OC(=O)N[C@@H](Cc1c[nH]c(-c2ccc(-c3ccccc3)cc2)n1)C(=O)N[C@@H](Cc1c[nH]c2ccccc12)C(=O)N[C@@H](CCCNC(=N)N)C(=O)NCc1ccccc1 | inactive | > 10 µg/mL | inactive | inactive | 2.15 µg/mL (≈ 2.56 µM) | 2.5 µg/mL (≈ 2.98 µM) | 8.82 µg/mL (≈ 10.5 µM) | 10 µg/mL (≈ 11.9 µM) | 19.8 µg/mL (≈ 23.6 µM) | 4.56 µg/mL (≈ 5.43 µM) | 10 µg/mL (≈ 11.9 µM) | > 20 µg/mL |  | 
CCc1ccc(-c2nc(C[C@H](NC(=O)OC(C)(C)C)C(=O)N[C@@H](Cc3c[nH]c4ccccc34)C(=O)N[C@@H](CCCNC(=N)N)C(=O)NCc3ccccc3)c[nH]2)cc1 | inactive | > 10 µg/mL | inactive | inactive | 1.5 µg/mL (≈ 1.9 µM) | 2.5 µg/mL (≈ 3.16 µM) | 14.9 µg/mL (≈ 18.8 µM) | > 20 µg/mL | > 20 µg/mL | 8.93 µg/mL (≈ 11.3 µM) | 20 µg/mL (≈ 25.3 µM) | > 20 µg/mL |  | 
CC(C)(C)OC(=O)N[C@@H](Cc1c[nH]c(-c2ccccc2)n1)C(=O)N[C@@H](Cc1c[nH]c2ccccc12)C(=O)N[C@@H](CCCNC(=N)N)C(=O)NCc1ccccc1 | inactive | > 10 µg/mL | inactive | inactive | 7.93 µg/mL (≈ 10.4 µM) | > 20 µg/mL |  |  |  |  |  |  |  | 
COC(=O)[C@H](CCCNC(=N)N)NC(=O)[C@H](Cc1c[nH]c2ccccc12)NC(=O)[C@@H](N)Cc1c[nH]c(-c2ccc(-c3ccccc3)cc2)n1.Cl.Cl | inactive | > 10 µg/mL | inactive | inactive | 1.51 µg/mL | 2.5 µg/mL | 13.2 µg/mL | 20 µg/mL | > 20 µg/mL | 7.81 µg/mL | 10 µg/mL | > 20 µg/mL |  | 
CCCCc1ccc(-c2nc(C[C@H](N)C(=O)N[C@@H](Cc3c[nH]c4ccccc34)C(=O)N[C@@H](CCCNC(=N)N)C(=O)NCc3ccccc3)c[nH]2)cc1.Cl.Cl | inactive | > 10 µg/mL | inactive | inactive | 2.27 µg/mL | 5 µg/mL | 9.99 µg/mL | 20 µg/mL | 17.2 µg/mL | 4.46 µg/mL | 10 µg/mL | 16.3 µg/mL | > 20 µg/mL | > 20 µg/mL
Cl.Cl.N=C(N)NCCC[C@H](NC(=O)[C@H](Cc1c[nH]c2ccccc12)NC(=O)[C@@H](N)Cc1c[nH]c(-c2ccc(-c3ccccc3)cc2)n1)C(=O)NCc1ccccc1 | inactive | > 10 µg/mL | inactive | inactive | 1.17 µg/mL | 5 µg/mL | 8.33 µg/mL | 20 µg/mL | 18.7 µg/mL | 4.44 µg/mL | 5 µg/mL | > 20 µg/mL | > 20 µg/mL | 
CCCCc1ccc(-c2nc(C[C@H](NC(=O)OC(C)(C)C)C(=O)N[C@@H](Cc3c[nH]c4ccccc34)C(=O)N[C@@H](CCCNC(=N)N)C(=O)NCc3ccccc3)c[nH]2)cc1 | inactive | > 10 µg/mL | inactive | inactive | 1.98 µg/mL (≈ 2.42 µM) | 2.5 µg/mL (≈ 3.05 µM) | 7.38 µg/mL (≈ 9.01 µM) | 10 µg/mL (≈ 12.2 µM) | > 20 µg/mL | 9.13 µg/mL (≈ 11.1 µM) | 10 µg/mL (≈ 12.2 µM) | > 20 µg/mL |  | 
Cl.Cl.N=C(N)NCCC[C@H](NC(=O)[C@H](Cc1c[nH]c2ccccc12)NC(=O)[C@@H](N)Cc1c[nH]cn1)C(=O)NCc1ccccc1 (H-His-Trp-Arg-NHBn) | inactive | > 10 µg/mL | inactive | inactive | 4.92 µg/mL | 10 µg/mL |  |  |  |  |  |  |  | 
